According to ChEMBL document CHEMBL3621107, “Ring fusion strategy for synthesis and lead optimization of sulfur-substituted anthra[1,2-c][1,2,5]thiadiazole-6,11-dione derivatives as promising scaffold of antitumor agents” (Eur J Med Chem, 2015):

How the values were obtained:
SNB-75 = experiment: Cytotoxicity against human SNB75 cells assessed as cell growth at 10 uM after 48 hrs by SRB assay relative to control; assay type: functional; details: SNB-75, 48 h, read-out: Activity
In short: (§1)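 NCI-60 one-dose screen run by NCI DTP: each cell line exposed to a single 10 µM dose, and percentage growth recorded against untreated growth.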

NCI/ADR-RES = experiment: Cytotoxicity against human NCI/ADR-RES cells assessed as cell growth at 10 uM after 48 hrs by SRB assay relative to control; assay type: functional; details: read-out: Activity
In short: (§2)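 First-stage NCI DTP one-dose screen against the 60 human tumour cell line panel. Compounds were tested at a single 10 μM level, and results are given as growth percentage.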

Malme-3M = experiment: Cytotoxicity against human MALME-3M cells assessed as cell growth at 10 uM after 48 hrs by SRB assay relative to control; assay type: functional; details: read-out: Activity
In short: (§3)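 First-stage NCI-60 screen by the NCI Developmental Therapeutics Program. Each compound was tested once at a single concentration of 10 μM against the 60-cell-line panel. Growth percentage was reported for each cell line.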

786-0 = experiment: Cytotoxicity against human 786-0 cells assessed as cell growth at 10 uM after 48 hrs by SRB assay relative to control; assay type: functional; details: 786-0, 48 h, read-out: Activity; in short: as §3
KM12 = experiment: Cytotoxicity against human KM12 cells assessed as cell growth at 10 uM after 48 hrs by SRB assay relative to control; assay type: functional; details: KM12, 48 h, read-out: Activity; in short: as §3
UACC-62 = experiment: Cytotoxicity against human UACC62 cells assessed as cell growth at 10 uM after 48 hrs by SRB assay relative to control; assay type: functional; details: UACC-62, 48 h, read-out: Activity; in short: as §1
K562 = experiment: Cytotoxicity against human K562 cells assessed as cell growth at 10 uM after 48 hrs by SRB assay relative to control; assay type: functional; details: K562, 48 h, read-out: Activity; in short: as §3
SK-MEL-28 = experiment: Cytotoxicity against human SK-MEL-28 cells assessed as cell growth at 10 uM after 48 hrs by SRB assay relative to control; assay type: functional; details: SK-MEL-28, 48 h, read-out: Activity; in short: as §2
[1] = Cytotoxicity against human EKVX cells assessed as cell growth at 10 uM after 48 hrs by SRB assay relative to control; assay type: functional; details: read-out: Activity; in short: as §3
SN12C = experiment: Cytotoxicity against human SN12C cells assessed as cell growth at 10 uM after 48 hrs by SRB assay relative to control; assay type: functional; details: read-out: Activity; in short: as §2
SK-MEL-5 = experiment: Cytotoxicity against human SK-MEL-5 cells assessed as cell growth at 10 uM after 48 hrs by SRB assay relative to control; assay type: functional; details: SK-MEL-5, 48 h, read-out: Activity; in short: as §2
UO-31 = experiment: Cytotoxicity against human UO31 cells assessed as cell growth at 10 uM after 48 hrs by SRB assay relative to control; assay type: functional; details: UO-31, 48 h, read-out: Activity; in short: as §1
CAKI-1 = experiment: Cytotoxicity against human Caki1 cells assessed as cell growth at 10 uM after 48 hrs by SRB assay relative to control; assay type: functional; details: CAKI-1, 48 h, read-out: Activity; in short: as §3
LOX IMVI = experiment: Cytotoxicity against human LOXIMVI cells assessed as cell growth at 10 uM after 48 hrs by SRB assay relative to control; assay type: functional; details: read-out: Activity; in short: as §3
PC-3 = experiment: Cytotoxicity against human PC3 cells assessed as cell growth at 10 uM after 48 hrs by SRB assay relative to control; assay type: functional; details: PC-3, 48 h, read-out: Activity; in short: as §2
MDA-MB-435 = experiment: Cytotoxicity against human MDA-MB-435 cells assessed as cell growth at 10 uM after 48 hrs by SRB assay relative to control; assay type: functional; details: MDA-MB-435, 48 h, read-out: Activity; in short: as §2
NCI-H23 = experiment: Cytotoxicity against human NCI-H23 cells assessed as cell growth at 10 uM after 48 hrs by SRB assay relative to control; assay type: functional; details: NCI-H23, 48 h, read-out: Activity; in short: as §2
MOLT-4 = experiment: Cytotoxicity against human MOLT4 cells assessed as cell growth at 10 uM after 48 hrs by SRB assay relative to control; assay type: functional; details: MOLT-4, 48 h, read-out: Activity; in short: as §2
HCC 2998 = experiment: Cytotoxicity against human HCC2998 cells assessed as cell growth at 10 uM after 48 hrs by SRB assay relative to control; assay type: functional; details: HCC 2998, 48 h, read-out: Activity; in short: as §3
HCT-15 = experiment: Cytotoxicity against human HCT15 cells assessed as cell growth at 10 uM after 48 hrs by SRB assay relative to control; assay type: functional; details: HCT-15, 48 h, read-out: Activity; in short: as §3
SK-MEL-2 = experiment: Cytotoxicity against human SK-MEL-2 cells assessed as cell growth at 10 uM after 48 hrs by SRB assay relative to control; assay type: functional; details: SK-MEL-2, 48 h, read-out: Activity; in short: as §2
IGROV-1 = experiment: Cytotoxicity against human IGROV1 cells assessed as cell growth at 10 uM after 48 hrs by SRB assay relative to control; assay type: functional; details: IGROV-1, 48 h, read-out: Activity; in short: as §3
HOP-92 = experiment: Cytotoxicity against human HOP92 cells assessed as cell growth at 10 uM after 48 hrs by SRB assay relative to control; assay type: functional; details: HOP-92, 48 h, read-out: Activity; in short: as §3
MDA-MB-468 = experiment: Cytotoxicity against human MDA-MB-468 cells assessed as cell growth at 10 uM after 48 hrs by SRB assay relative to control; assay type: functional; details: MDA-MB-468, 48 h, read-out: Activity; in short: as §2
DU-145 = experiment: Cytotoxicity against human DU145 cells after 72 hrs by MTT assay; assay type: functional, cell-based; details: for IC50: DU-145, 72 h
In short: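 DU-145 cells grown in RPMI-1640 with 5% heat-inactivated fetal calf serum at 37 °C, 5% CO2. About 2×10^3 cells per well were seeded and incubated for 24 h. Compounds were dissolved in DMSO freshly and diluted into medium (vehicle 0.1% DMSO), then cells were exposed for 72 h. MTT was added for 3 h at 37 °C and absorbance read at 570 nm.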

M14 = experiment: Cytotoxicity against human M14 cells assessed as cell growth at 10 uM after 48 hrs by SRB assay relative to control; assay type: functional; details: M14, 48 h, read-out: Activity; in short: as §3
RPMI-8226 = experiment: Cytotoxicity against human RPMI8226 cells assessed as cell growth at 10 uM after 48 hrs by SRB assay relative to control; assay type: functional; details: RPMI-8226, 48 h, read-out: Activity; in short: as §2
SF-268 = experiment: Cytotoxicity against human SF268 cells assessed as cell growth at 10 uM after 48 hrs by SRB assay relative to control; assay type: functional; details: SF-268, 48 h, read-out: Activity; in short: as §2
NCI-H522 = experiment: Cytotoxicity against human NCI-H522 cells assessed as cell growth at 10 uM after 48 hrs by SRB assay relative to control; assay type: functional; details: NCI-H522, 48 h, read-out: Activity; in short: as §2
ACHN = experiment: Cytotoxicity against human ACHN cells assessed as cell growth at 10 uM after 48 hrs by SRB assay relative to control; assay type: functional; details: read-out: Activity; in short: as §3
HT-29 = experiment: Cytotoxicity against human HT-29 cells assessed as cell growth at 10 uM after 48 hrs by SRB assay relative to control; assay type: functional; details: HT-29, 48 h, read-out: Activity; in short: as §3

Row | Structure (SMILES) | growth at 10 µM (SNB-75) [%] | growth at 10 µM (Malme-3M) [%] | growth at 10 µM (786-0) [%] | growth at 10 µM (KM12) [%] | growth at 10 µM (UACC-62) [%] | growth at 10 µM (K562) [%] | growth at 10 µM (SK-MEL-28) [%] | growth at 10 µM [1] [%] | growth at 10 µM (SN12C) [%] | growth at 10 µM (UO-31) [%] | growth at 10 µM (CAKI-1) [%] | growth at 10 µM (LOX IMVI) [%] | growth at 10 µM (PC-3) [%] | growth at 10 µM (NCI-H23) [%] | growth at 10 µM (MOLT-4) [%] | growth at 10 µM (HCC 2998) [%] | growth at 10 µM (HCT-15) [%] | growth at 10 µM (SK-MEL-2) [%] | growth at 10 µM (IGROV-1) [%] | growth at 10 µM (MDA-MB-468) [%] | other results
1 | O=C1c2ccccc2C(=O)c2c1cc(SCc1ccccc1)c1nsnc21 | 39.6 | 80.8 | 92.6 | 103 | 43.1 | 10.5 | 95 | 95 | 66.1 | 73.8 | 73.8 | 7.49 | 38.4 | 55.3 | -21 | 115 | 54.7 | -3.95 | 43.9 | -85.3 | growth at 10 µM (NCI/ADR-RES): 62.3%; growth at 10 µM (SK-MEL-5): 22.5%; growth at 10 µM (MDA-MB-435): -48.3%; growth at 10 µM (HOP-92): -14.4%; IC50 (DU-145): 6.35 µM; growth at 10 µM (M14): 86.5%; growth at 10 µM (RPMI-8226): 43.2%; growth at 10 µM (SF-268): 56%; growth at 10 µM (NCI-H522): 78.9%
2 | O=C1c2ccccc2C(=O)c2c1cc(Sc1ccc(Cl)cc1)c1nsnc21 | 91.7 | 105 | 109 | 102 | 90.7 | 94.9 | 130 | 94.8 | 87 | 79.5 | 87 | 83.2 | 86.9 | 100 | 59.2 | 107 | 98.1 | 109 | 84.9 | 46.1 | growth at 10 µM (NCI/ADR-RES): 102%; growth at 10 µM (MDA-MB-435): 107%; growth at 10 µM (HOP-92): 94.8%; IC50 (DU-145): > 15 µM; growth at 10 µM (M14): 105%; growth at 10 µM (RPMI-8226): 90.2%; growth at 10 µM (SF-268): 105%; growth at 10 µM (NCI-H522): 93.4%
3 | Cc1cccc(C)c1Sc1cc2c(c3nsnc13)C(=O)c1ccccc1C2=O | 69.4 | 73.7 | 115 | 96 | 91.7 | 43.1 | 89.3 | 82.4 | 67.7 | 66.7 | 61 | 44.6 | 59.9 | 67.4 | 32.6 | 101 | 47.5 | 67.5 | 66.4 | 45.9 | growth at 10 µM (NCI/ADR-RES): 59.7%; growth at 10 µM (ACHN): 83.2%; growth at 10 µM (HT-29): 97.7%; growth at 10 µM (SK-MEL-5): 70.2%; growth at 10 µM (MDA-MB-435): 96.8%; IC50 (DU-145): 7.88 µM; growth at 10 µM (M14): 122%; growth at 10 µM (RPMI-8226): 55.6%; growth at 10 µM (SF-268): 79.5%; growth at 10 µM (NCI-H522): 61.4%
4 | O=C1c2ccccc2C(=O)c2c1cc(Sc1ccccc1)c1nsnc21 | 96.1 | 106 | 110 | 99.5 | 86.3 | 52 | 127 | 97.8 | 96.6 | 80.1 | 89 | 42 | 87.3 | 79.2 | 31.1 | 111 | 93.9 | 112 | 84.4 | 87.3 | growth at 10 µM (SK-MEL-5): 85.7%; growth at 10 µM (HOP-92): 118%; IC50 (DU-145): > 15 µM; growth at 10 µM (M14): 106%; growth at 10 µM (RPMI-8226): 78.2%; growth at 10 µM (SF-268): 102%; growth at 10 µM (NCI-H522): 94.9%
5 | CC(C)Sc1cc2c(c3nsnc13)C(=O)c1ccccc1C2=O | 9.12 | -86 | 12.4 | 19.3 | -57.1 | -26.2 | -8.32 | -6.58 | -28.6 | -28.4 | -5.68 | -21.6 | -13.4 | -42.2 | -54.6 | 21 | 15.3 | -55.6 | -32.9 | -78.8 | growth at 10 µM (NCI/ADR-RES): -24.9%; growth at 10 µM (ACHN): 0.8%; growth at 10 µM (HT-29): 48.1%; growth at 10 µM (SK-MEL-5): -99.2%; growth at 10 µM (MDA-MB-435): -79.3%; Activity (DU-145): Dose-dependent effect; IC50 (DU-145): 4.53 µM; growth at 10 µM (M14): -31.5%; growth at 10 µM (RPMI-8226): -38%; growth at 10 µM (SF-268): 7.06%; growth at 10 µM (NCI-H522): -59.5%
6 | O=C1c2ccccc2C(=O)c2c1cc(Cl)c1nsnc21 | 85.2 | 97.1 | 102 | 95.9 | 72.9 | 2.44 | 132 | 82.2 | 71.9 | 80.2 | 96.5 | 10.2 | 23.5 | 75 | -34.1 | 106 | 96.8 | 0.21 | 52.5 | -88.3 | growth at 10 µM (SK-MEL-5): 72.5%; growth at 10 µM (HOP-92): -52.2%; IC50 (DU-145): 6.68 µM; growth at 10 µM (M14): 103%; growth at 10 µM (RPMI-8226): 27.8%; growth at 10 µM (SF-268): 37%; growth at 10 µM (NCI-H522): 89.5%
